For 20 compounds, EC50, IC50 and Ratio results are on record in ChEMBL document CHEMBL1828613, “Optimization of cellular activity of G9a inhibitors 7-aminoalkoxy-quinazolines” (J Med Chem, 2011).

Experiment [1] has as its system MDA-MB-231. Nature of the experiment: Cytotoxicity against human MDA-MB-231 cells assessed as cell viability after 48 hrs by MTT assay. The experiment is classed as functional, cell-based. To be noted: MDA-MB-231, 48 h.
Experiment [2] has as its target T1, Histone-lysine N-methyltransferase EHMT2 (Homo sapiens, UniProt Q96KQ7).
T1 sequence (Q96KQ7 whole entry): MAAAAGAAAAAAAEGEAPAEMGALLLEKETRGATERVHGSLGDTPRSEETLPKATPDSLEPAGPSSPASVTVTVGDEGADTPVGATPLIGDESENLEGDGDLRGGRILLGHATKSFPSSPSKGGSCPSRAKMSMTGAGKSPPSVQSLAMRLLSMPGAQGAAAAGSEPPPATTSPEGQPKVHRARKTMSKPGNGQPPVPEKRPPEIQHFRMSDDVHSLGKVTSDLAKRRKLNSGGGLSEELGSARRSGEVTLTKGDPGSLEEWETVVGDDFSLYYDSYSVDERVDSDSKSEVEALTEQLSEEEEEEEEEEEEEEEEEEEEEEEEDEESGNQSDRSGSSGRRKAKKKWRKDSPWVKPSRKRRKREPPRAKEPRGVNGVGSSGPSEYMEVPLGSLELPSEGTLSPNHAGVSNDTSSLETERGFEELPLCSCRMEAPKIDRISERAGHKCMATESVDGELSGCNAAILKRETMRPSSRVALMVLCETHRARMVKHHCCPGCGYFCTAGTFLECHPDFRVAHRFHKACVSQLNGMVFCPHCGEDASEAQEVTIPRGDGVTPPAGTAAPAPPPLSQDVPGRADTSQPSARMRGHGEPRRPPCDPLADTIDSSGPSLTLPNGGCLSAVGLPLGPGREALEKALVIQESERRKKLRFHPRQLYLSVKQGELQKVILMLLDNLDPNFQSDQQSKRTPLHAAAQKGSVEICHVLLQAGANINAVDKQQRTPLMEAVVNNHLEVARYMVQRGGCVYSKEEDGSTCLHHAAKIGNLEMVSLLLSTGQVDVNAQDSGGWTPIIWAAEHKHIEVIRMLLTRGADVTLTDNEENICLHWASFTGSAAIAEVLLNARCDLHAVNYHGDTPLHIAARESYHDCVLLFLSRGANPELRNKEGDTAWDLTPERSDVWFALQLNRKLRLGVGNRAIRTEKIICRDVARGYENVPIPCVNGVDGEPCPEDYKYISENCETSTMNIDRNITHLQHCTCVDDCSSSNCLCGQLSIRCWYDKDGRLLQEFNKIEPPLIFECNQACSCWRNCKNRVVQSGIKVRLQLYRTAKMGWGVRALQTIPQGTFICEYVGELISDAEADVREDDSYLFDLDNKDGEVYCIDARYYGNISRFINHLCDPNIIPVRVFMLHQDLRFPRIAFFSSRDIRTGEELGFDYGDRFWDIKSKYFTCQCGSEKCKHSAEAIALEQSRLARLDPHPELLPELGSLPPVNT
Nature of the experiment: Inhibition of G9a in human MDA-MB-231 cells assessed as reduction of H3K9me2 after 48 hrs by In-Cell Western assay. The experiment is classed as cell-based. The method in brief:
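In-Cell Western: MDA-MB-231 cells grown in RPMI/10% FBS were seeded at 5–10 thousand per well and treated 48 h across a concentration series. Cells were fixed in 2% formaldehyde, blocked in 1% BSA, and stained with H3K9me2 antibody (1/800, 2 h), then IR800 secondary plus DRAQ5. Three wells were stained and one kept as background. The 800 nm signal was normalized to background and DRAQ5 and expressed as % control. IC50 from a sigmoidal variable-slope fit, averaging at least duplicate runs.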

Experiment [3] in a line: Cytotoxicity against human […] assessed as cell viability after 48 hrs by MTT assay. The experiment is classed as functional, cell-based. Summed up:
(§1)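 MTT viability read after 48 h inhibitor exposure. Culture media were alphaMEM + 10% FBS for 22RV1, DMEM + 10% FBS for IMR90 and MCF7, and RPMI + 10% FBS for PC3. Medium was replaced with phenol-red-free DMEM 10% FBS containing 1 mg/ml MTT for 1–2 h. Formazan was dissolved in acidified isopropanol/1% Triton and read at 570 nm minus 650 nm. EC50 came from a sigmoidal variable-slope fit, averaging at least duplicate runs.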
A general note: Formazan colour is commonly taken as a measure of viable cells.

Experiment [4] concerns IMR-90. The experiment in a line: Cytotoxicity against human IMR90 cells assessed as cell viability after 48 hrs by MTT assay. The experiment is classed as cell-based. The conditions noted are these: IMR-90, 48 h. Summed up: as §1
Experiment [5] concerns CWR22R. The experiment in a line: Cytotoxicity against human 22Rv1 cells assessed as cell viability after 48 hrs by MTT assay. To be noted: 22Rv1, 48 h. The experiment is classed as functional, cell-based. Summed up: as §1
The subject of experiment [6] is PC-3. Nature of the experiment: Cytotoxicity against human PC3 cells assessed as cell viability after 48 hrs by MTT assay. The experiment is classed as functional, cell-based. To be noted: PC-3, 48 h. Summed up:
as §1

Experiment [7] concerns the target T1, Histone-lysine N-methyltransferase EHMT2. Nature of the experiment: Inhibition of G9a assessed as hydrolysis of S-adenosyl-L-homocysteine after 2 mins by SAHH-coupled fluorescence assay.
Experiment [8] in a line: Ratio of EC50 for human MDA-MB-231 cells to IC50 for G9a in human MDA-MB-231 cells. Summed up: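 ICW used DRAQ5-normalized H3K9me2 immunofluorescence. MTT was read at 570 nm corrected at 650 nm. Each value was a sigmoidal variable-slope fit averaged over at least duplicate runs.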
In experiment [9] the target is T1, Histone-lysine N-methyltransferase EHMT2. The experiment in a line: Inhibition of G9a in human IMR90 cells assessed as reduction of H3K9me2 after 48 hrs by In-Cell Western assay. The experiment is classed as cell-based, IMR-90.
Experiment [10] shares this target. Nature of the experiment: Inhibition of G9a in human 22Rv1 cells assessed as reduction of H3K9me2 after 48 hrs by In-Cell Western assay. The experiment is classed as cell-based, CWR22R.
The target is the same in experiment [11]. Nature of the experiment: Inhibition of G9a in human MCF7 cells assessed as reduction of H3K9me2 after 48 hrs by In-Cell Western assay. The experiment is classed as cell-based.
The target is the same in experiment [12]. The experiment in a line: Inhibition of G9a in human PC3 cells assessed as reduction of H3K9me2 after 48 hrs by In-Cell Western assay. The experiment is classed as cell-based, PC-3.
For experiment [13] the target is unchanged. Nature of the experiment: Inhibition of G9a in p53-deficient human HCT116 cells assessed as reduction of H3K9me2 after 48 hrs by In-Cell Western assay. The experiment is classed as cell-based, HCT-116.
The target is the same in experiment [14]. Nature of the experiment: Inhibition of G9a in human HCT116 cells assessed as reduction of H3K9me2 after 48 hrs by In-Cell Western assay. It is filed as cell-based, HCT-116.

For orientation: EC50 means the concentration at which the effect is half-maximal. The IC50 is the midpoint of a concentration-inhibition curve.

Regarding `COc1cc2c(NC3CCN(C)CC3)nc(N3CCCN(C)CC3)nc2cc1OCCCN1CCCC1`, the concentration giving a half-maximal response (EC50) in experiment [1] was determined as 15000 nM.
Still for that read-out and setting: the figure for `COc1cc2c(NC3CCN(C)CC3)nc(N3CCCN(C)CC3)nc2cc1OCCCN1CCCCC1` is 12000 nM.
With `COc1cc2c(NC3CCN(C)CC3)nc(N3CCCN(C)CC3)nc2cc1OCCOCCN(C)C`, in experiment [2], the half-maximal inhibitory concentration (IC50) was determined as 11000 nM. Also, the EC50 in experiment [1] is over 40000 nM.
As for `COc1cc2c(NC3CCN(C(C)C)CC3)nc(C3CCCCC3)nc2cc1OCCCN1CCCC1`, the concentration giving a half-maximal response (EC50) was 7600 nM in experiment [3], 2300 nM in experiment [4], 4500 nM in [5] and 14000 nM in [6].
Turning to `COc1cc2c(NC3CCN(C(C)C)CC3)nc(N3CCCN(C(C)C)CC3)nc2cc1OCCCN1CCCCC1`, the IC50 in experiment [7] is 8 nM; in experiment [2], 54 nM. In experiment [1], the 50% effective concentration (EC50) turned out to be 4100 nM.
In the case of `COc1cc2c(NC3CCN(C(C)C)CC3)nc(N3CCCN(C)CC3)nc2cc1OCCCN1CCCC1`, the Ratio in experiment [8] is listed as 3. The figures for the half-inhibitory concentration (IC50) in experiment [7] and in experiment [2] were 10 nM and 520 nM, respectively. For the same compound, the EC50 in experiment [1] was determined as 1400 nM.
As to `CCN1CCCN(c2nc(NC3CCN(C(C)C)CC3)c3cc(OC)c(OCCCN4CCCC4)cc3n2)CC1`, the Ratio in [8] was found to be 4. In addition, in experiment [2], the IC50 stood at 470 nM. In addition, in experiment [1], the EC50 was 1700 nM.
`COc1cc2c(NC3CCN(C(C)C)CC3)nc(N3CCCN(C(C)C)CC3)nc2cc1OCCCN1CCCC1`: the Ratio in experiment [8] is 13. The values for the half-inhibitory concentration (IC50) in experiment [7] and in [2] were 2 nM and 340 nM, respectively. Moreover, the concentration for a half-maximal effect (EC50) in experiment [1] amounted to 4500 nM.
In the same order, the values of `COc1cc2c(NC3CCN(C(C)C)CC3)nc(N3CCCN(C4CCCCC4)CC3)nc2cc1OCCCN1CCCC1` are 7, 22 nM, 100 nM and 730 nM.
As to `COc1cc2c(NC3CCN(C(C)C)CC3)nc(N3CCCN(CC4CCCCC4)CC3)nc2cc1OCCCN1CCCC1`, the Ratio in experiment [8] is recorded as 8. Besides, the IC50 in [2] is 93 nM. In experiment [1], the EC50 was 760 nM.
For `COc1cc2c(NC3CCN(C(C)C)CC3)nc(N3CCCN(c4ccccc4)CC3)nc2cc1OCCCN1CCCC1`, in experiment [8], the Ratio worked out at 10. Moreover, the 50% inhibitory concentration (IC50) in experiment [7] turned out to be 10 nM; in experiment [2], 220 nM. Moreover, in experiment [1], the EC50 stood at 2100 nM.
In the same order, the values of `COc1cc2c(NC3CCN(C(C)C)CC3)nc(N3CCCN(Cc4ccccc4)CC3)nc2cc1OCCCN1CCCC1` are 10, 9 nM, 58 nM and 600 nM.
In the same order, the values of `COc1cc2c(NC3CCN(C(C)C)CC3)nc(N3CCCCC3)nc2cc1OCCCN1CCCC1` are 47, 16 nM, 150 nM and 7000 nM.
In the same order, the values of `COc1cc2c(NC3CCN(C(C)C)CC3)nc(N3CCCCCC3)nc2cc1OCCCN1CCCC1` are 57, 20 nM, 100 nM and 5700 nM.
Turning to `COc1cc2c(NC3CCN(C(C)C)CC3)nc(C3CCCCC3)nc2cc1OCCCN1CCCCC1`, the half-inhibitory concentration (IC50) was determined as 110 nM in experiment [7] and 260 nM in experiment [2]. Further, in experiment [1], the half-maximal effective concentration (EC50) stood at 7600 nM.
In the same order, the values of `COc1cc2c(NC3CCN(C(C)C)CC3)nc(C3CCCCC3)nc2cc1OCCOCCN(C)C` are 21 nM, 180 nM and 13000 nM.
Regarding `COc1cc2c(NC3CCN(CC4CCCCC4)CC3)nc(N3CCCN(C(C)C)CC3)nc2cc1OCCCN1CCCCC1`, the half-maximal inhibitory concentration (IC50) is 4 nM in experiment [7]; 46 nM in experiment [9]; 24 nM in experiment [10]; 25 nM in experiment [2]; 18 nM in [11]; 26 nM in experiment [12]. For the same compound, the figures for the IC50 in experiment [13] and in experiment [14] were 72 nM and 51 nM, respectively. In addition, the EC50 in experiment [1] was 2800 nM.
For the compound `COc1cc2c(NC3CCN(C4CCCCC4)CC3)nc(N3CCCN(C)CC3)nc2cc1OCCCN1CCCCC1`, the IC50 in [7] is 11 nM; in [2] it was 56 nM. Also, the half-maximal effective concentration (EC50) in experiment [1] worked out at 2900 nM.
In the same order, the values of `COc1cc2c(NC3CCN(C(C)C)CC3)nc(N3CCCCCC3)nc2cc1OCCCN1CCCCC1` are 31 nM, 240 nM and 6600 nM.
For the compound `COc1cc2c(NC3CCN(C)CC3)nc(N3CCCN(C)CC3)nc2cc1OCCCN(C)C`, the 50% effective concentration (EC50) in [1] was 34000 nM.
